In series [1] the test system is Mus musculus. Description: Anticonvulsant activity against Maximal electroshock seizure at dose 300 mg/kg at 0.5 hr. In kind it is functional. In short, it runs like this:
(§1)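 Phase I mouse screen. Compound was suspended in 30% polyethylene glycol 400 and given by intraperitoneal injection at 30, 100, 300 or 600 mg/kg. Testing was at 30 min and 4 h (maximal electroshock or subcutaneous pentylenetetrazol), with rotorod toxicity scored alongside. Scored as animals protected/tested; toxicity was flagged at the 0.5 h or 4 h check.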

For series [2], the system named is Mus musculus. Description: Anticonvulsant activity against Maximal electroshock seizure at dose 300 mg/kg at 4 hr. Type of series: functional. In short, it runs like this:
as §1

Series [3] concerns Mus musculus. Description: Anticonvulsant activity against Maximal electroshock seizure at dose 600 mg/kg at 4 hr. Type of series: functional. In short, it runs like this: as §1
Series [4] relates to Mus musculus. The series is described as follows: Anticonvulsant activity against Subcutaneous pentylenetetrazole test at dose 300 mg/kg at 0.5 hr. In kind it is functional. The method, boiled down: as §1
Series [5] deals with Mus musculus. Description: Anticonvulsant activity against Subcutaneous pentylenetetrazole test at dose 300 mg/kg at 4 hr. Type of series: functional. The method, boiled down: as §1
The test system of series [6] is Mus musculus. Description: Anticonvulsant activity against Subcutaneous pentylenetetrazole test at dose 600 mg/kg at 0.5 hr. Type of series: functional. The method, boiled down: as §1
Series [7] concerns Mus musculus. Description: Anticonvulsant activity against Subcutaneous pentylenetetrazole test at dose 600 mg/kg at 4 hr. In kind it is functional. The method, boiled down:
as §1

Series [8] relates to Mus musculus. Description: Anticonvulsant activity against neurologic toxicity test at dose 300 mg/kg at 0.5 hr. Type of series: organism-based. Further details: dose 300 mg/kg. The note with it: in vivo. In short, it runs like this:
(§2)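 Mice got the compound as a suspension in 30% polyethylene glycol 400 by ip injection (30, 100, 300, 600 mg/kg) 30 min or 4 h before the rotorod neurological toxicity test. The value is the number of animals showing toxicity over the number tested.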

Series [9] has as its system Mus musculus. The series is described as follows: Anticonvulsant activity against neurologic toxicity test at dose 300 mg/kg at 4 hr. In kind it is organism-based. Further details: dose 300 mg/kg. To be noted: in vivo. In short, it runs like this:
as §2

The subject of series [10] is Mus musculus. The series is described as follows: Anticonvulsant activity against neurologic toxicity test at dose 600 mg/kg at 0.5 hr. Type of series: organism-based. Details: dose 600 mg/kg. The note with it: in vivo. The method, boiled down: as §2
Series [11] relates to Mus musculus. Description: Anticonvulsant activity against neurologic toxicity test at dose 600 mg/kg at 4 hr. Details: dose 600 mg/kg. To be noted: in vivo. Type of series: organism-based. The method, boiled down: as §2
The subject of series [12] is Mus musculus. The series is described as follows: Anticonvulsant activity against Maximal electroshock seizure at dose 600 mg/kg at 0.5 hr. Type of series: functional. In short, it runs like this:
as §1

In series [13] the test system is Mus musculus. The series is described as follows: Phase II qualification against administered subcutaneously was reported. In kind it is functional. The note with it: sc. In short, it runs like this:
(§3)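 Mice were used. scMet ED50 and rotorod TD50 came from groups of 6–12 mice dosed over a range until at least three points fell within 10–90% protection or minimal neurotoxicity. Both were read at the time of peak effect, 0.5 h. ED50, TD50 and 95% confidence intervals were obtained from a plot by the Litchfield–Wilcoxon method. PI = TD50/ED50.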

Series [14] has as its system Mus musculus. The series is described as follows: Phase V qualification against antipicrotoxin activity administered subcutaneously at 3.2 mg/kg. Type of series: functional. To be noted: sc, route subcutaneous.
In series [15] the test system is Mus musculus. The series is described as follows: Anticonvulsant activity against Maximal electroshock seizure at dose 300 mg/kg at 0.5 hr; toxic. Details: dose 300 mg/kg. Type of series: ADME, organism-based. To be noted: in vivo. The method, boiled down:
as §1

In series [16] the test system is Mus musculus. Description: Anticonvulsant activity against Bicucullin (3.75 mg/kg) induced clonic seizure at dose 150 mg/kg subcutaneously at pretreatment time of 15 min. In kind it is functional. The note with it: route subcutaneous. In short, it runs like this: (§4)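 CF1 mice (Sprague–Dawley) were given the compound sc in 30% polyethylene glycol 400, with vehicle-injected controls. After the stated pretreatment interval, at the time of peak effect, bicuculline 3.75 mg/kg was injected sc; this dose gives clonic and tonic seizures and death in all controls. Clonic seizure = at least one 5-s clonic spasm episode. Tonic seizure = hindlimb flexion then extension. Scored as mice protected/tested plus mean ± SD onset, minutes.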

Series [17] has as its system Mus musculus. The series is described as follows: Anticonvulsant activity against Bicucullin (3.75 mg/kg) induced clonic seizure at dose 150 mg/kg subcutaneously at pretreatment time of 30 min. In kind it is functional. To be noted: route subcutaneous. In short, it runs like this:
as §4

The subject of series [18] is Mus musculus. Description: Anticonvulsant activity against Bicucullin (3.75 mg/kg) induced death at dose 150 mg/kg subcutaneously at pretreatment time of 15 min. Type of series: ADME, organism-based. Details: dose 150 mg/kg, route subcutaneous. To be noted: in vivo, sc.
Series [19] deals with Mus musculus. The series is described as follows: Anticonvulsant activity against Bicucullin (3.75 mg/kg) induced death at dose 150 mg/kg subcutaneously at pretreatment time of 30 min. In kind it is ADME, organism-based. Further details: dose 150 mg/kg, route subcutaneous. To be noted: in vivo, sc.
Series [20] relates to Mus musculus. The series is described as follows: Anticonvulsant activity against Bicucullin (3.75 mg/kg) induced tonic seizure at dose 150 mg/kg subcutaneously at pretreatment time of 15 min. In kind it is functional. The note with it: route subcutaneous. The method, boiled down: as §4
Series [21] in a line: Phase II qualification against neurotoxicity administered subcutaneously was reported. Type of series: toxicity, organism-based. The note with it: mouse, in vivo, sc. The method, boiled down: as §3
A short description of series [22]: Phase V qualification against neurotoxicity administered subcutaneously at a dose (3.2 mg/kg) was reported. In kind it is toxicity, organism-based. The note with it: mouse, in vivo, sc.
Series [23] concerns Mus musculus. Description: Anticonvulsant activity against picrotoxin (4.0 mg/kg) induced clonic seizures at 180 mg/kg subcutaneous dose 15 min pretreatment. Type of series: functional.
Series [24] is described as follows: Protective index is the ratio of TD50 to that of ED50. In kind it is ADME. The note with it: read-out: Protective index. In short, it runs like this:
as §3

Series [25] has as its system Mus musculus. Description: Anticonvulsant activity against Bicucullin (3.75 mg/kg) induced tonic seizure at dose 150 mg/kg subcutaneously at pretreatment time of 30 min. In kind it is functional. The note with it: route subcutaneous. In short, it runs like this: as §4
The subject of series [26] is Mus musculus. Description: Anticonvulsant activity against Maximal electroshock seizure at dose 300 mg/kg at 4 hr; toxic. Type of series: ADME, organism-based. Details: dose 300 mg/kg. To be noted: in vivo. In short, it runs like this: as §1
Series [27] deals with Mus musculus. The series is described as follows: Anticonvulsant activity against Bicucullin (3.75 mg/kg) induced clonic seizure at dose 300 mg/kg subcutaneously at pretreatment time of 30 min. Type of series: functional. To be noted: route subcutaneous. The method, boiled down:
as §4

Series [28] relates to Mus musculus. Description: Anticonvulsant activity against Bicucullin (3.75 mg/kg) induced death at dose 300 mg/kg subcutaneously at pretreatment time of 30 min. In kind it is ADME, organism-based. Details: dose 300 mg/kg, route subcutaneous. The note with it: in vivo, sc.
The subject of series [29] is Mus musculus. The series is described as follows: Anticonvulsant activity against Bicucullin (3.75 mg/kg) induced tonic seizure at dose 300 mg/kg subcutaneously at pretreatment time of 30 min. Type of series: functional. The note with it: route subcutaneous. The method, boiled down:
as §4

In series [30] the test system is Mus musculus. The series is described as follows: Anticonvulsant activity against Bicucullin (3.75 mg/kg) induced clonic seizure at dose 200 mg/kg subcutaneously at pretreatment time of 30 min. The note with it: route subcutaneous. Type of series: functional. In short, it runs like this:
as §4

The test system of series [31] is Mus musculus. Description: Anticonvulsant activity against Bicucullin (3.75 mg/kg) induced death at dose 200 mg/kg subcutaneously at pretreatment time of 30 min. Further details: dose 200 mg/kg, route subcutaneous. Type of series: ADME, organism-based. To be noted: in vivo, sc.
In series [32] the test system is Mus musculus. Description: Anticonvulsant activity against Bicucullin (3.75 mg/kg) induced tonic seizure at dose 200 mg/kg subcutaneously at pretreatment time of 15 min. Type of series: functional. To be noted: route subcutaneous, in the assay text read “pretreatment time of 30 min” for “pretreatment time of 15 min”. In short, it runs like this: as §4

Turning to `O=C(O)C1(C(=O)O)CCC2(CCCCC2)C1`, the No. protected/tested is on record as 0 in the series with Mus musculus [1]; 0 in the series on Mus musculus [2]; 0 in the series on Mus musculus [3]; 0 in the series on Mus musculus [4]; 0 in the series with Mus musculus [5]; 1 in the series on Mus musculus [6]. For the same compound, the No. protected/tested in the series with Mus musculus [7] and in the series on Mus musculus [12] was 0 in each case. The No. toxicity/tested was determined as 0 in the series with Mus musculus [8], 0 in the series with Mus musculus [9], 0 with Mus musculus [10] and 2 with Mus musculus [11].
Regarding `O=C(O)C1CCC2(CCCCCC2)C1` (centres undefined), the results for the ED50 in the series with Mus musculus [13] and with Mus musculus [14] were 83 mg/kg and 167 mg/kg, respectively. Further, the No. protected/tested is 1 with Mus musculus [15]; 0 with Mus musculus [2]; 0 with Mus musculus [3]; 1 with Mus musculus [4]; 0 in the series with Mus musculus [5]; 1 in the series on Mus musculus [6]. Besides, the values for the No. protected/tested in the series with Mus musculus [7] and in the series on Mus musculus [12] were 1 and 0, respectively. For the same compound, the No. toxicity/tested with Mus musculus [8] turned out to be 1; with Mus musculus [9] it was 0; in the series with Mus musculus [10] it was 4; with Mus musculus [11], 1. Moreover, the Average onset in the series with Mus musculus [16] is on record as 7 min; with Mus musculus [17], 8 min; with Mus musculus [18], 10 min; with Mus musculus [19], 14 min; in the series with Mus musculus [20], 10 min; in the series on Mus musculus [23] it was 21 min. Moreover, the Average onset in the series with Mus musculus [25] is given as 13 min. For the same compound, the TD50 in series [21] and in [22] was 193 mg/kg throughout. The selectivity ratio in [24] came out at 2.3.
In the case of `O=C(O)C1(C(=O)O)CCC2(CCCCCC2)C1`, in the series with Mus musculus [13], the ED50 turned out to be 194 mg/kg. The No. protected/tested in the series on Mus musculus [1] turned out to be 0; with Mus musculus [26] it was 0; in the series with Mus musculus [3], 0; in the series on Mus musculus [4], 1; with Mus musculus [5], 0; in the series with Mus musculus [6], 1. The No. protected/tested in the series on Mus musculus [7] and in the series on Mus musculus [12] was 0 throughout. The No. toxicity/tested with Mus musculus [8] came out at 0; in the series on Mus musculus [9], 0; with Mus musculus [10] it was 3; in the series on Mus musculus [11], 2. Further, the Average onset is 9 min in the series with Mus musculus [27], 13 min with Mus musculus [28] and 12 min in the series on Mus musculus [29]. In [21], this compound yielded a TD50 of 275 mg/kg. Besides, the selectivity ratio in series [24] was 1.4.
On to `O=C(O)C1CCC2(CCCCC2)C1` (centres undefined), for which the No. protected/tested in the series on Mus musculus [15] was found to be 1; in the series with Mus musculus [2] it was 0; with Mus musculus [3] it was 0; with Mus musculus [4] it was 1; with Mus musculus [5], 0; in the series on Mus musculus [6], 1. Further, the No. protected/tested in the series on Mus musculus [7] and with Mus musculus [12] was 0 in each case. Also, the No. toxicity/tested with Mus musculus [8] is given as 3; in the series with Mus musculus [9], 0; with Mus musculus [10] it was 4; in the series on Mus musculus [11], 0. Further, the Average onset in the series on Mus musculus [30] is given as 8 min; in the series on Mus musculus [31], 12 min; in the series on Mus musculus [32], 11 min.

The values above are taken from ChEMBL document CHEMBL1122969, “Spiro[4.5] and spiro[4.6] carboxylic acids: cyclic analogues of valproic acid. Synthesis and anticonvulsant evaluation” (J Med Chem, 1985).
